Compounds with a hit are over-represented: about 2.7% of the library has one in this group of screens.
Env fusion inh – inhibitors of HIV-1 Env-driven cell-cell fusion, primary screen, HeLa-JRFL effector, CEM21 target cells, luciferase. inhibition, % at 12.3 µM. 360,000 tested, 1.1% active;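 active = mean replicate inhibition score of at least 50 and every replicate individually at or above 50; inconclusive = only one of the two criteria met; inactive = mean below 50 and not all replicates reaching 50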
F508del corr – F508del CFTR correction, initial screen, CFBE line, single point | CFBE cells, YFP halide quenching; stimulated with forskolin plus potentiator P3; % fluorescence drop versus neutral controls | 350,000 tested, 0.36% active | activity (quench increase), % at 7.58 µM;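 active = mean added fluorescence quench of at least 8% versus neutral control, with both replicates also reaching 8%; inconclusive = only one of the mean or replicate conditions met; inactive = mean below 8% and not both replicates reaching 8%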;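 also: cells transiently co-express mutant CFTR-F508del with the halide-sensitive YFP; corrector assay measuring rescue of mutant channel to the surface after 24 h compound exposure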
E-selectin induc – E-selectin induction in HUVECs, primary screen, imaging, HUVEC, immunofluorescence imaging, single point | 260,000 tested, 0.37% active | AID 686992, 2013 | normalized: neutral wells 0, TNF-alpha wells 100 | activation, % at 7.58 µM;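 active = mean E-selectin-positive cell signal at least 10% of the positive control, reached in at least 60% of replicates, without over 20% cell loss; inconclusive = no rule given, readout overlaps actives, possibly toxicity-flagged; inactive = the rest, including those meeting only one limit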
Target sequence (P16581 whole entry, looked up): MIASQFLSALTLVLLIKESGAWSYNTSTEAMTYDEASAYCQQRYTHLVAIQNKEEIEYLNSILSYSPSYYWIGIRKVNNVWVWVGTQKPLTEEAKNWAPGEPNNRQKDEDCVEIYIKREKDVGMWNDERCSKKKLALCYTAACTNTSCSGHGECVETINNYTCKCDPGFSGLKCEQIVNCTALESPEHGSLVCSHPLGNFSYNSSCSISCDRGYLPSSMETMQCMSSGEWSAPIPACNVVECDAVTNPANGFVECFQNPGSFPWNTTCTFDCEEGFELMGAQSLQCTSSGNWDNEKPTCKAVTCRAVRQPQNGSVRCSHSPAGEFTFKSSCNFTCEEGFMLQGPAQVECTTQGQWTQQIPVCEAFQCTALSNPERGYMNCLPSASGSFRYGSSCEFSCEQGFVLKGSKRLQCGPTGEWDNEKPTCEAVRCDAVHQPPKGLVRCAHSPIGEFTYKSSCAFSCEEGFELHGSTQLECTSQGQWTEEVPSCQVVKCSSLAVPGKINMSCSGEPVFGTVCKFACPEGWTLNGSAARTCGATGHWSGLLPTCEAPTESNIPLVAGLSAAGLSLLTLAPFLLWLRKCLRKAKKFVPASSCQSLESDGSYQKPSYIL
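assay system = HUVEC, human umbilical vein endothelial cells | input = 3,000 HUVEC seeded per well | medium = EGM-2 growth medium on 0.1% gelatin-coated wells | dosing = one compound dose added by pin transfer | signal = immunofluorescence imaging | read-out basis = % PE-positive cells | control set = TNF-alpha, DMSO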
S100A4 inh HTS – inhibitors of S100A4-myosin IIA peptide binding, primary screen, biochemical, fluorescence polarization, TAMRA-MyoIIA peptide; Protein S100-A4 (Homo sapiens), P26447; inhibition, % at 10.7 µM; 360,000 tested, 0.14% active;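 active = mean inhibition of at least 70% across replicates, with every replicate also reaching that level; inconclusive = mean inhibition reaches 70% but some replicates fall short; inactive = mean inhibition below 70%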
Target sequence (P26447 whole entry, looked up): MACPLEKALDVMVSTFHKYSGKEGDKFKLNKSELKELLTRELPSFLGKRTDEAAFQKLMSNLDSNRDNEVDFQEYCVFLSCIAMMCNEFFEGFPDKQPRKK
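Material: human S100A4 monomer with TAMRA-labelled myosin IIA peptide; buffer or medium: HEPES pH 7.2 with CaCl2, KCl, NaCl, DTT, Triton; compound dosing: one concentration per compound; schedule: 5 min incubation before reading; benchmarks: neutral control DMSO, positive control TFP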
FGF22 binding – binders of human FGF22 protein, primary screen, FGF22 synaptogenesis inhibitor project, biophysical, thermal shift, single point; recombinant FGF22 thermal shift, SYPRO orange fluorescence; percent of sucrose octasulfate shift, DMSO zero; AID 651658, 2012; 340,000 tested, 1.5% active; activity (Tm shift, normalised), % at 9.99 µM;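 active = mean Tm shift, scaled 0 neutral to 100 positive control, at about 1.3% or above, every replicate too, limit read from the data; inconclusive = no clear call, values can overlap the other calls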
Each line names hits and unclear results; the compound was inactive in the other large screens; [ ] = dose if it differs, or a comment.

CO[C@@H]1CN(C)C(=O)c2ccc(NC(=O)Nc3ccccc3F)cc2OC[C@H](C)N(C(C)=O)C[C@H]1C	none
Fc1ccc(C2=NN(c3ccccc3)C(c3ccco3)C2)cc1 (stereo not given)	none
COc1ccc(C2=NS(=O)(=O)N(C)C(C(=O)N3C(C)CCCC3C)=C2)cc1 (stereo not given)	none (no result: Env fusion inh)
COc1cccc(CNC(=O)CN2C(=O)COc3ccc(S(=O)(=O)N4CCCCCC4)cc32)c1	E-selectin induc 42.8
O=C(NCC1CC1)[C@H]1[C@H](CO)[C@H]2Cn3c(ccc(-c4cccnc4)c3=O)[C@@H]1N2Cc1nccs1	none (no result: Env fusion inh)
COc1ccc(C2=NOC(C(=O)NCc3ccccc3)C2)cc1 (stereo not given)	F508del corr 11.0 (no result: Env fusion inh, E-selectin induc)
O=C(Nc1ccccc1)OC1CC2CC1C1CCCC21 (stereo not given)	FGF22 binding 43
CC(=O)N(C)C[C@H]1Oc2cc(C#Cc3ccc(F)cc3)ccc2S(=O)(=O)N([C@@H](C)CO)C[C@@H]1C	none (no result: Env fusion inh)
C[C@@H]1CN([C@@H](C)CO)C(=O)c2cc(NS(=O)(=O)c3ccc(F)cc3)ccc2O[C@@H](C)CCCCO[C@H]1CN(C)C(=O)CCC(F)(F)F	none (no result: E-selectin induc)
Cc1ccc(S(=O)(=O)Oc2cccc([N+](=O)[O-])c2)cc1	FGF22 binding 43.7
COc1cccc(NC(=O)N2C[C@@H](O)COC[C@H]3O[C@@H](CC(=O)NC4CCC4)CC[C@@H]32)c1	none (no result: Env fusion inh)
CC(=O)Nc1ccc(NC(=O)COc2cccc3c2OC(C)(C)C3)cc1	F508del corr 11
C[C@H]1CN([C@@H](C)CO)C(=O)c2cc(Br)cnc2O[C@@H]1CN(C)C(=O)CN(C)C	none
O=C(c1ccc(Cl)c(Cl)c1)N1CCC(=O)N([C@H](COCc2cccc(C(F)(F)F)c2)Cc2ccccc2)CC1	Env fusion inh 92
O=C(NN1CCOCC1)c1ccc(Cl)cc1[N+](=O)[O-]	E-selectin induc 45 (no result: Env fusion inh)
O=C(c1ccccc1)N1CCSc2sccc2C1=O	Env fusion inh 66 (no result: E-selectin induc)
CCC(C)(C)NC(=O)CN(C(=O)c1csnn1)c1ccccc1-c1ccccc1	FGF22 binding 42.9 (no result: E-selectin induc)
CC1(C)N=C(N)NC(Nc2ccccc2Cl)=N1	FGF22 binding 43 (no result: E-selectin induc)
Cc1onc(-c2c(F)cccc2Cl)c1C(=O)Nc1sc2c(c1C(N)=O)CCC2	Env fusion inh 61.5 (no result: F508del corr, E-selectin induc, S100A4 inh HTS, FGF22 binding)
COC(=O)c1cc2c(=O)c3ccccc3oc2nc1C	none (no result: E-selectin induc)
C[C@H]1CN([C@@H](C)CO)C(=O)Cc2cc(NC(=O)Nc3cccc4ccccc34)ccc2O[C@H]1CN(C)S(=O)(=O)c1ccccc1	Env fusion inh 71[16.7 µM]
O=C(C[C@@H]1CC[C@H](NC(=O)CCN2CCCCC2)[C@H](CO)O1)Nc1ccc(-c2ccccc2)cc1	none
CC(C)NC(=O)Nc1ccc2c(c1)C(=O)N([C@H](C)CO)C[C@@H](C)[C@@H](CN(C)C(=O)Nc1ccc(C(F)(F)F)cc1)OCCCC[C@@H](C)O2	Env fusion inh 72[16.7 µM]
O=C(c1ccco1)N1CCN(c2ncnc3c2nnn3Cc2ccccc2Cl)CC1	none (no result: Env fusion inh, F508del corr, E-selectin induc, FGF22 binding)
Cc1ccc(S(=O)(=O)N(C)C[C@H]2OCCCC[C@H](C)Oc3ccc(NS(C)(=O)=O)cc3C(=O)N([C@H](C)CO)C[C@H]2C)cc1	none
CCCCn1c(SCC(=O)Nc2nnc(C(C)C)s2)nc2c1c(=O)n(C)c(=O)n2C	Env fusion inh 55 (no result: F508del corr, E-selectin induc, S100A4 inh HTS, FGF22 binding)
CC(C)NC(=O)CN1C(=O)c2ccccc2S1(=O)=O	none (no result: E-selectin induc)
CC(C)NC(=O)Nc1cccc2c1O[C@H](CN(C)Cc1ccc(Cl)c(Cl)c1)[C@H](C)CN([C@@H](C)CO)C2=O	E-selectin induc 30
CCN1C[C@@H]2[C@@H]3C(=O)N(Cc4ccccc4)C(=O)[C@@H]3[C@](CC)(C1=O)N2C(=O)c1ccc(C(C)(C)C)cc1	Env fusion inh 68.2 (no result: S100A4 inh HTS, FGF22 binding)
C[C@H]1CN([C@@H](C)CO)C(=O)Cc2cc(NC(=O)CCCCCC(=O)Nc3ccccc3N)ccc2O[C@H]1CN(C)CC1CCCCC1	none
CC(C)Cn1cnc2c1c(=O)n(CC(=O)N(C)C)c(=O)n2Cc1ccccc1	FGF22 binding 44.0 (no result: E-selectin induc)
CN(C)C(=O)C[C@H]1C[C@@H]2c3cc(NS(=O)(=O)c4ccc(F)cc4)ccc3O[C@@H]2[C@@H](CO)O1	Env fusion inh 90[16.7 µM] (no result: S100A4 inh HTS)
O=C(C[C@H]1CC[C@H]2[C@@H](COC[C@H](O)CN2CC2CCOCC2)O1)NCC1CC1	none
CCCN(C)C[C@@H]1OCCCC[C@H](C)Oc2ccc(NC(=O)CCCN(C)C)cc2C(=O)N([C@@H](C)CO)C[C@@H]1C	none
CC(C)NC(=O)Nc1ccc2c(c1)C(=O)N([C@@H](C)CO)C[C@@H](C)[C@H](CN(C)C(=O)Nc1ccc(C(F)(F)F)cc1)OCCCC[C@H](C)O2	none
O=C(Nc1cccnc1)c1ccc(-c2cc(Cl)ccc2Cl)o1	FGF22 binding 43
COc1cc(NC(=O)Nc2ccc3c(c2)OCO3)cc(OC)c1OC	FGF22 binding 43.1 (no result: E-selectin induc)
COc1cccc(C=Cc2nccc3ccccc23)c1OC	none
CSc1nc2c(cnn2-c2ccc(C)c(C)c2)c(=O)[nH]1	E-selectin induc 48
NC(=O)C1CCN(c2nc3ccccc3nc2NS(=O)(=O)c2ccc(Br)cc2)CC1	none (no result: FGF22 binding)
CN(C)CCN(Cc1cc2cc3c(cc2[nH]c1=O)OCO3)C(=S)NCc1ccco1	FGF22 binding 43
C/C=C/c1ccc([C@@H]2[C@H](CO)N3CCCCN(S(=O)(=O)c4ccccc4)C[C@@H]23)cc1	F508del corr 31.4 (no result: Env fusion inh)
CC(C)C[C@H]1CN([C@@H](CC(C)C)CN2CCCC2CN2C(=S)NC[C@@H]2Cc2ccc(O)cc2)C(=S)N1CCc1ccccc1 (stereo not given in full)	none
COc1ccccc1NC(=O)N1C[C@@H](C)[C@H](OC)CN(C)C(=O)c2ccc(NC(=O)c3cnccn3)cc2OC[C@H]1C	none
C[C@H](CO)N1C[C@H](C)[C@@H](CN(C)Cc2ccc(Cl)c(Cl)c2)Oc2c(NC(=O)CCCCCC(=O)Nc3ccccc3N)cccc2C1=O	E-selectin induc 324 (no result: Env fusion inh, S100A4 inh HTS)
COc1ccccc1CNC(=O)C[C@@H]1C[C@@H]2c3cc(NC(=O)c4cccnc4)ccc3O[C@@H]2[C@@H](CO)O1	none

Bioassay records from PubChem BioAssay.
